Results from ChEMBL document CHEMBL5223178, “Macrocyclic Retinoic Acid Receptor-Related Orphan Receptor C2 Inverse Agonists” (ACS Med Chem Lett, 2023).

Tests used:
[1] = Inverse agonist activity at 6His-tagged RORC2 LBD (unknown origin) expressed in Escherichia coli assessed as inhibition of biotinylated SRC1-2 derived CPSSHSSLTERHKILHRLLQEGSPS-NH2 containing LXXLL coactivator peptide incubated for 3 hrs by TR-FRET assay; design: species or system Homo sapiens
Procedure, shortened: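 TR-FRET cofactor recruitment measuring displacement of SRC1-2 coactivator peptide binding to histidine-tagged RORC2 ligand-binding domain. Values are means of two or more independent assays.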

[2] = Inhibition of IL-17A production in human Th17 cells incubated for 6 days […]; type: functional, cell-based; settings: Th17, 144 h
Procedure, shortened: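 Inhibition of IL-17A production by human primary Th17 cells. Values are means of two or more independent assays.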

[3] = Lipophilicity, log D of the compound at pH 7.4 by reverse phase HPLC; type: physicochemical; settings: buffer
Procedure, shortened: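 LogD at pH 7.4 determined by reverse-phase HPLC. Values are means of two or more independent assays.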

[4] = Passive apparent permeability in MDCKII-LE cells; type: ADME, cell-based, Canis lupus familiaris; settings: dog, MDCK
Procedure, shortened: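 Passive permeability measured across RRCK (MDCKII-LE) cell monolayers. Values are means of two or more independent assays.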

[5] = Clearance in human liver microsomes; type: ADME, Microsome; settings: read-out: CLH
HeLa = experiment: Antagonist activity at RORC2 in human HeLa cells assessed as reduction in NR activity at 1 to 10 uM relative to control; type: cell-based; design: scale not given: the % may be the effect or the level left; settings: dose 1-10 µM
Procedure, shortened: (§1)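 Multiplexed trans-FACTORIAL profiling: cells transfected with ligand-binding-domain chimeric constructs of 48 nuclear receptors fused to GAL4 DNA. Reporter RNA levels were measured. Compound was tested at 1 and 10 μM. Readout was fold change versus control, with a 20% change as the threshold for antagonist (reduction) or agonist (increase) effect.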

[6] = biological target: T1, Nuclear receptor ROR-beta (Homo sapiens, UniProt Q92753); experiment: Inverse agonist activity at 6His-tagged RORB LBD (unknown origin) expressed in Escherichia coli assessed as inhibition of biotinylated SRC1-2 derived CPSSHSSLTERHKILHRLLQEGSPS-NH2 containing LXXLL coactivator peptide incubated for 3 hrs by TR-FRET assay
T1 sequence (Q92753 whole entry): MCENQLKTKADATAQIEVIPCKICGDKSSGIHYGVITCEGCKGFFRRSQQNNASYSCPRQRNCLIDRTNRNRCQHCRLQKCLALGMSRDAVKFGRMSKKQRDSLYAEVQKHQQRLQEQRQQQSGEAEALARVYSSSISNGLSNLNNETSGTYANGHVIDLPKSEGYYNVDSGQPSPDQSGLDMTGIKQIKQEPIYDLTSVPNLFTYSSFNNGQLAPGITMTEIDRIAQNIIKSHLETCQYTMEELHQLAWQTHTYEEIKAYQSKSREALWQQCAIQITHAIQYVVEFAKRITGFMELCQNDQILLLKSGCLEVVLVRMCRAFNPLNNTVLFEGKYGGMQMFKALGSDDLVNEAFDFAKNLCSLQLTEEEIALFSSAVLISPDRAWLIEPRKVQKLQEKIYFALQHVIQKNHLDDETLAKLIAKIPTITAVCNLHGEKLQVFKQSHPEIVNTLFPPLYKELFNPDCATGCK

Homo sapiens [7] = experiment: Ex vivo drug penetration in human abdominal skin applied topically using flow-through diffusion cell assessed as compound concentration in skin epidermis measured upto 24 hrs by LC-MS/MS based in vitro skin penetration assay; type: functional; settings: Abdomen skin
Procedure, shortened: (§2)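 Ex vivo human skin dosed topically with a 2.75% (w/w) formulation in 30% ethanol, 30% PEG400, 20% diethylene glycol monoethyl ether and 20% glycerin (w/w). Cumulative amount in receptor solution (ng/cm2) was followed over 24 h. At 24 h, excess surface compound was removed, and epidermis and dermis were separated and homogenized to measure concentration (μg/g). Results are means with SEM.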

[8] = biological target: Voltage-gated inwardly rectifying potassium channel KCNH2 (Homo sapiens, UniProt Q12809); experiment: Displacement of [3H]-dofetilide from human ERG; type: toxicity
Voltage-gated inwardly rectifying potassium channel KCNH2, sequence (Q12809 whole entry): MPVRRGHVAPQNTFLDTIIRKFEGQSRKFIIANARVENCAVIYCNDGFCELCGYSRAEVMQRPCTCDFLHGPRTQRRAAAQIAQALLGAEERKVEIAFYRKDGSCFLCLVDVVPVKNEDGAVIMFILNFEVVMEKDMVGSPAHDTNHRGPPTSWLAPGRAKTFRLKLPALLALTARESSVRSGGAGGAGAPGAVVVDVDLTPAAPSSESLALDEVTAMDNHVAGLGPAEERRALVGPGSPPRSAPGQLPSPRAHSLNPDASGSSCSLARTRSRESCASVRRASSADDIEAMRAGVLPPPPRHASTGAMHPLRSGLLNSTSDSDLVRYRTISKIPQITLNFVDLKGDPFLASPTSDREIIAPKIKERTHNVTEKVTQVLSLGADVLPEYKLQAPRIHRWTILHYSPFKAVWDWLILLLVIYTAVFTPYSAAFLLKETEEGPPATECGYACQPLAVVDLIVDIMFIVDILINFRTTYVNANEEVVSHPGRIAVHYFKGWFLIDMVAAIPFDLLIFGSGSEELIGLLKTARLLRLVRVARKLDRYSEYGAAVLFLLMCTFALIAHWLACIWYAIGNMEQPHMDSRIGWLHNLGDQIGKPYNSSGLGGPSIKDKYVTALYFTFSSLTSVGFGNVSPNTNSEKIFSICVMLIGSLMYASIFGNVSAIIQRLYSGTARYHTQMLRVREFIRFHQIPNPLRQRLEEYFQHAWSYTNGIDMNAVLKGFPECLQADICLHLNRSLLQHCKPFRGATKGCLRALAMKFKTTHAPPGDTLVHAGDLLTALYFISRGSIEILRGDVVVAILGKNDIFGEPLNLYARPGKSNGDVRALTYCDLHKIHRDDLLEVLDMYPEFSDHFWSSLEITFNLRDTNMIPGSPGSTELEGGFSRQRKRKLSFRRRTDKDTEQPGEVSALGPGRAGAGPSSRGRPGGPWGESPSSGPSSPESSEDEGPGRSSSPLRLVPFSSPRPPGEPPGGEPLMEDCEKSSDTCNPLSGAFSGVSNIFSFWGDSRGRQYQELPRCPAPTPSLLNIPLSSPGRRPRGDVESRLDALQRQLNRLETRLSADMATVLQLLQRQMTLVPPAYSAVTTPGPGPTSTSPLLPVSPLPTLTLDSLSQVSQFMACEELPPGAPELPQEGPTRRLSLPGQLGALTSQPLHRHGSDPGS
Procedure, shortened: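 Binding assay measuring displacement of [3H]dofetilide. Values are means of two or more independent assays.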

Homo sapiens [9] = experiment: Ex vivo drug penetration in human abdominal skin applied topically using flow-through diffusion cell assessed as compound concentration in dermis layers measured upto 24 hrs by LC-MS/MS based in vitro skin penetration assay; type: functional, Abdomen skin; procedure, shortened: as §2
Homo sapiens [10] = experiment: Ex vivo drug penetration in human abdominal skin applied topically using flow-through diffusion cell assessed as compound flux through skin measured upto 24 hrs by LC-MS/MS based in vitro skin penetration assay; type: functional; settings: Abdomen skin; procedure, shortened: as §2
[11] = biological target: T2, Nuclear receptor ROR-alpha (Homo sapiens, UniProt P35398); experiment: Inverse agonist activity at 6His-tagged RORA LBD (unknown origin) expressed in Escherichia coli assessed as inhibition of biotinylated SRC1-2 derived CPSSHSSLTERHKILHRLLQEGSPS-NH2 containing LXXLL coactivator peptide incubated for 3 hrs by TR-FRET assay
T2 sequence (P35398 whole entry): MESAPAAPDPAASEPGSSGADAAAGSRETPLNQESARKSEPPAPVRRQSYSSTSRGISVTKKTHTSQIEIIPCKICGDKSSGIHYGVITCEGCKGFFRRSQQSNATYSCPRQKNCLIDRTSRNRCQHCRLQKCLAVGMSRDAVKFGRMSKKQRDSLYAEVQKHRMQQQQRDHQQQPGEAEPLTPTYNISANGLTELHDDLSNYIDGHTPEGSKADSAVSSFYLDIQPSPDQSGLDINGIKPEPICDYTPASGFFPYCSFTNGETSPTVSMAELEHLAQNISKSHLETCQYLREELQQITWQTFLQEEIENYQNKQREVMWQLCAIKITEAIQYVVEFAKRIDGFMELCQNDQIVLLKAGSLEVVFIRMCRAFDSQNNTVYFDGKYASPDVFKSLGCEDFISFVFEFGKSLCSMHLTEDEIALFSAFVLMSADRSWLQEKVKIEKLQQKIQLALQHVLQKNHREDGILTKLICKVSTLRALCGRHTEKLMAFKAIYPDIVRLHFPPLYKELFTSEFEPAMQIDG

PXR (NR1I2) = biological target: T3, PXR (NR1I2) (Homo sapiens, UniProt O75469); experiment: Agonist activity at PXR in human HeLa cells assessed as increase in NR activity at 10 uM relative to control; type: cell-based; settings: read-out: Activity; procedure, shortened: as §1
T3 sequence (O75469 whole entry): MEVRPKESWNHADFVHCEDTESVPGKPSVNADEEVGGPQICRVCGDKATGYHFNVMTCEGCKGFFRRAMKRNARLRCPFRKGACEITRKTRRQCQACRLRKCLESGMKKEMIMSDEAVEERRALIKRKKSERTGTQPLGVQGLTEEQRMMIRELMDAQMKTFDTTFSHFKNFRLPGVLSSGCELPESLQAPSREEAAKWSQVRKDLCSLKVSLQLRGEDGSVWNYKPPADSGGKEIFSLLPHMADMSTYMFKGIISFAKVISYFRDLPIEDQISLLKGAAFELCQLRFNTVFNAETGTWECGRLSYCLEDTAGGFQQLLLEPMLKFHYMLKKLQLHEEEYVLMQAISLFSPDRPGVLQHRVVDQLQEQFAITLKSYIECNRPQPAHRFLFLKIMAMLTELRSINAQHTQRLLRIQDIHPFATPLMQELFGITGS

IC50 [1]	chromatographic logD [3]	Papp [4]	microsomal CLint [5]	IC50 [6]	IC50 [11]	activity at 10 µM (PXR (NR1I2))	SMILES	IC50 [2]	Activity (HeLa)	Drug uptake (Homo sapiens [7])	Ki [8]	Activity (Homo sapiens [9])	Drug uptake (Homo sapiens [10])
0.014 µM	3.5	21 ×10⁻⁶ cm/s	> 320 µL/min/mg				Cc1c2cc(F)cc1NS(=O)(=O)N(C)CCCCC1CN(CCN1C(=O)CC1CC1)C2 (stereo not drawn)	0.026 µM					
0.12 µM	2.1		55 µL/min/mg				Cc1c2cc(F)cc1NS(=O)(=O)CCCOCC1CN(CCN1C(=O)CC1CC1)C2 (stereo not drawn)	0.11 µM					
0.15 µM	2.9	18.4 ×10⁻⁶ cm/s	160 µL/min/mg				Cc1c2cc(F)cc1NS(=O)(=O)NCCCCC1CN(CCN1C(=O)CC1CC1)C2 (stereo not drawn)	0.17 µM					
0.62 µM	3.3	24.7 ×10⁻⁶ cm/s	71 µL/min/mg				Cc1c2cc(F)cc1NS(=O)(=O)CCCCC1CN(CCN1C(=O)CC1CC1)C2 (stereo not drawn)	2.6 µM					
0.0093 µM	3.4	24 ×10⁻⁶ cm/s	223 µL/min/mg	> 25 µM	> 25 µM	> 20%	Cc1c2cccc1NS(=O)(=O)CCCCC[C@H]1CN(CCN1C(=O)C(C)C)C2	0.028 µM	> 20%	92.7 µg/g	37 µM	18.3 µg/g	28.1 ng/cm2/h
0.0021 µM	5.3	1.3 ×10⁻⁶ cm/s	68 µL/min/mg				Cc1c(CN2CCN(C(=O)C3CCCC3)[C@@H](C)C2)cc(F)cc1NS(=O)(=O)c1ccc(F)cc1	0.0065 µM			4 µM		
0.0054 µM	4.5	6.5 ×10⁻⁶ cm/s	239 µL/min/mg				Cc1c(CN2CCN(C(=O)C3CCCC3)[C@@H](C)C2)cc(F)cc1NC(=O)c1cccc(C#N)c1	0.016 µM			3.6 µM		
0.0052 µM	3.8	19 ×10⁻⁶ cm/s	205 µL/min/mg				Cc1c2cc(F)cc1NS(=O)(=O)CCCCC[C@H]1CN(CCN1C(=O)C(C)C)C2	0.087 µM			19 µM		
2.4 µM	3.6	11.7 ×10⁻⁶ cm/s	80 µL/min/mg				O=C(CC1CC1)N1CCN2Cc3cc(F)cc(c3)NS(=O)(=O)CCCCCC1C2 (stereo not drawn)	> 10 µM					
0.069 µM	3.2	12.4 ×10⁻⁶ cm/s	260 µL/min/mg				Cc1c2cc(F)cc1NS(=O)(=O)CCCCCC1CN(CCN1C(=O)CC1CC1)C2 (stereo not drawn)	0.055 µM					
0.027 µM	2.9	22 ×10⁻⁶ cm/s	130 µL/min/mg				Cc1c2cc(C#N)cc1NS(=O)(=O)CCCCC[C@H]1CN(CCN1C(=O)C(C)C)C2	0.065 µM			17 µM		
0.0024 µM	4.3	17 ×10⁻⁶ cm/s	200 µL/min/mg				Cc1c2cc(Cl)cc1NS(=O)(=O)CCCCC[C@H]1CN(CCN1C(=O)C(C)C)C2	0.0022 µM			11 µM		
0.012 µM	4.7	4.5 ×10⁻⁶ cm/s	53 µL/min/mg				Cc1c(CN2CCN(C(=O)CC3CC3)[C@@H](C)C2)cc(F)cc1NS(=O)(=O)c1ccc(F)cc1	0.141 µM			1.8 µM		
